# How the values were obtained:
# Type in all cases: physicochemical
# [1] = Transnitrosation activity assessed as pseudo first order rate constant at 0.45 mM in presence of 5 mM GSH at pH 1.5 at 37 degC under dark condition; conditions: pH 1.5, 450 µM
# Summary of the method: (§1)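 Pseudo-first-order kobs for GSNO formation was measured at 0.45 mM N-nitrosamine, 5.0 mM GSH with DTPA, and 37 °C, with pH set by HCl (pH-rate profile 1.4–3.3). kobs was the least-squares slope of the initial linear part of ln{[GSNO∞]/([GSNO∞]−[GSNO])} versus time, taking GSNO∞ as the initial nitroso compound level (0.45 mM). There were three separate trials.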
# [2] = Transnitrosation activity assessed as S-nitrosoglutathione level at 0.45 mM in presence of 5 mM GSH at pH 1.5 at 37 degC under dark condition; conditions: pH 1.5, 450 µM
# Summary of the method: (§2)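 Nitrosamine (4.5 mM acetonitrile stock, 0.45 mM final) added to GSH (5.0 mM) with DTPA. The mixture was acidified to pH 1.5 with 0.1 M HCl and held at 37 °C in the dark. GSNO formation was followed against time, and data were taken after 24 h.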
# [3] = Transnitrosation activity assessed as compound consumption level at 0.45 mM in presence of 5 mM GSH at pH 1.5 at 37 degC under dark condition after 24 hrs; conditions: pH 1.5, 24 h, 450 µM; summary of the method: as §2
# [4] = Transnitrosation activity assessed as S-nitrosoglutathione yield at 0.45 mM in presence of 5 mM GSH at pH 1.5 at 37 degC under dark condition after 24 hrs; conditions: pH 1.5, 24 h, 450 µM
# Summary of the method: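 Reaction run at 0.45 mM N-nitrosamine and 5.0 mM GSH, with DTPA, at pH 1.5 (HCl) and 37 °C in the dark. After 24 h, yield was calculated as GSNO formed divided by N-nitrosamine consumed.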
# [5] = Transnitrosation activity assessed as pseudo first order rate constant at 0.45 mM in presence of 5 mM GSH at pH 1.4 at 37 degC under dark condition; conditions: pH 1.4, 450 µM; summary of the method: as §1
# [6] = Transnitrosation activity assessed as pseudo first order rate constant at 0.45 mM in presence of 5 mM GSH at pH 1.7 at 37 degC under dark condition; conditions: pH 1.7, 450 µM; summary of the method: as §1
# [7] = Transnitrosation activity assessed as pseudo first order rate constant at 0.45 mM in presence of 5 mM GSH at pH 2 at 37 degC under dark condition; conditions: pH 2, 450 µM; summary of the method: as §1
# [8] = Transnitrosation activity assessed as pseudo first order rate constant at 0.45 mM in presence of 5 mM GSH at pH 2.2 at 37 degC under dark condition; conditions: pH 2.2, 450 µM; summary of the method: as §1
# [9] = Transnitrosation activity assessed as pseudo first order rate constant at 0.45 mM in presence of 5 mM GSH at pH 2.8 at 37 degC under dark condition; conditions: pH 2.8, 450 µM; summary of the method: as §1
# [10] = Transnitrosation activity assessed as pseudo first order rate constant at 0.45 mM in presence of 5 mM GSH at pH 3.4 at 37 degC under dark condition; conditions: pH 3.4, 450 µM
structure (smiles),measurement,setting,value
NC(=S)C1CSCN1N=O (stereo not drawn),K,[1],1301 ×10⁻⁷ /s
same,Activity,[2],0.43 mM
same,Activity,[3],0.45 mM
same,Activity,[4],95%
same,log K,[5],-3.73
same,log K,[6],-4.24
same,log K,[7],-5.24
same,log K,[8],-4.73
same,log K,[9],-6.16
same,log K,[10],-6.37
CN(C)C(=S)C1CSCN1N=O (stereo not drawn),K,[1],405 ×10⁻⁷ /s
same,Activity,[2],0.38 mM
same,Activity,[3],0.45 mM
same,Activity,[4],84%
CNC(=S)C1CSCN1N=O (stereo not drawn),K,[1],464 ×10⁻⁷ /s
same,Activity,[2],0.38 mM
same,Activity,[3],0.45 mM
same,Activity,[4],85%
